The values below come from ChEMBL document CHEMBL2163277, “The selectivity of austocystin D arises from cell-line-specific drug activation by cytochrome P450 enzymes” (J Nat Prod, 2011).

Structures are written as SMILES. Calls of active or inactive are those of the source. The rule behind the calls is not given here.

The test system of data set [1] is MCF7. In words: Induction of DNA damage in human MCF7 cells assessed as H2AX phosphorylation up to 10 uM after 4 hrs by Western blot analysis. The format is functional, cell-based. In a few lines:
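In-cell Western: MCF7 at 10 000 cells/well, dosed 24 h later with 3-fold serial dilutions (final DMSO 0.1%); 4 h at 37 °C, paraformaldehyde fixation, anti-phospho-H2AX Ser139 with IR800 secondary, DRAQ5 for normalization (800/700 nm ratio); duplicate or triplicate wells, scaled to 0.1% DMSO (0%) and 10 μM etoposide (100%); nonlinear curve fit.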

For data set [2], the system named is MCF7. In words: Growth inhibition of human MCF7 cells at up to 10 uM after 72 hrs by celltiter-blue viability assay. The format is functional, cell-based.
For data set [3], the system named is HCT-15. In words: Induction of DNA damage in human HCT15 cells assessed as H2AX phosphorylation after 4 hrs by Western blot analysis. The format is functional, cell-based. The procedure, abridged: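 HCT-15 cells at 10 000/well, dosed 4 h at 37 °C, 0.1% DMSO final. In-cell Western with anti-phospho-H2AX (Ser139) and DRAQ5. 800/700 nm ratio normalized to 0.1% DMSO (0%) and 10 μM etoposide (100%). Curve fit by nonlinear regression.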
In general terms: In western blotting, separated proteins are transferred to a membrane and probed.

Data set [4] concerns HCT-15. Briefly: Cytotoxicity against MDR1 expressing human HCT15 cells. Format: functional, cell-based. The procedure, abridged:
(§1)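 Cells (HUVEC from Lonza, others from ATCC) seeded at 2500–10 000 cells/well 24 h before dosing. 3-fold serial dilutions in DMSO, 0.1% DMSO final. Cell-Titer Blue read at 0 h and 72 h.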

The nature of data set [5]: Growth inhibition of human MCF10A cells after 72 hrs by celltiter-blue viability assay. Format: cell-based, MCF-10A. In a few lines:
as §1

Data set [6] has as its system MCF7. Briefly: Growth inhibition of human MCF7 cells after 72 hrs by celltiter-blue viability assay. Format: functional. The procedure, abridged: as §1
On the technique in general: Alamar Blue is a resazurin reagent that responds to reducing activity.

In data set [7] the test system is SW-620. Briefly: Growth inhibition of human SW620 cells after 72 hrs by celltiter-blue viability assay. The format is functional. As to conditions: SW-620, 72 h. In a few lines: as §1
In data set [8] the test system is HCT-15. In words: Induction of DNA damage in human HCT15 cells assessed as H2AX phosphorylation after 4 hrs by Western blot analysis presence of CYP inhibitor ketoconazole. Format: functional, cell-based. The procedure, abridged: (§2)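 Cells pretreated 1 h with 10 μM ketoconazole, then dosed 4 h. pSer139 H2AX measured by in-cell Western as 800/700 nm ratio (DRAQ5 normalization), scaled to 0.1% DMSO (0%) and 10 μM etoposide (100%). In SW620 cells, test agent at 10 μM with 20 μM camptothecin as comparator.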

For data set [9], the system named is SR. Briefly: Growth inhibition of human SR cells after 72 hrs by celltiter-blue viability assay. The format is functional. The procedure, abridged:
as §1

The subject of data set [10] is HCT-15. In words: Growth inhibition of human HCT15 cells at 0.5 to 2 uM after 72 hrs by celltiter-blue viability assay in presence of CYP inhibitor ketoconazole. The format is functional, cell-based. In a few lines: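 HCT-15 cells exposed to 0.5, 1 or 2 μM test agent across a ketoconazole dose range, 0.1% DMSO final. Cell-Titer Blue read at 0 and 72 h. Growth normalized to DMSO controls at 0 h and 72 h.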

The nature of data set [11]: Growth inhibition of human MES-SA cells after 72 hrs by celltiter-blue viability assay. Format: functional. The procedure, abridged:
as §1

Data set [12] concerns HCT-15. In words: Growth inhibition of human HCT15 cells after 72 hrs by celltiter-blue viability assay. Format: functional. As to conditions: HCT-15, 72 h. The procedure, abridged:
as §1

Data set [13] relates to SW-620. In words: Induction of DNA damage in human SW620 cells assessed as H2AX phosphorylation at 10 uM in presence of CYP inhibitor ketoconazole. The format is functional, cell-based. In a few lines: as §2
A short description of data set [14]: Growth inhibition of human U87 cells after 72 hrs by celltiter-blue viability assay. The note with it: U-87 MG. The format is functional, U-87MG ATCC. In a few lines: as §1
The subject of data set [15] is Liver. In words: Induction of DNA damage in human liver microsomes assessed as conversion of supercoiled plasmid DNA to nicked DNA by at 100 nM by agarose gel electrophoresis in presence of NADPH generating system. The format is functional. The note with it: Microsome. In a few lines: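 Supercoiled pLenti6 plasmid (120 μg/mL) incubated 4 h at 37 °C with compound (100 nM–1 μM, 1% DMSO) plus or minus human liver microsomes (0.25 mg/mL) and NADPH regenerating system (1.5 mM NADP, 12.5 mM G6P, 0.25 U/mL G6PDH, 100 mM phosphate pH 7.5, 5 mM MgCl2). Phenol/chloroform stop, DNA purified, 0.8% agarose gel for nicked versus supercoiled forms.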
In general terms: Microsomes from liver hold many membrane-bound enzymes, among them those of drug oxidation.

Data set [16] addresses ATP-dependent translocase ABCB1 (Homo sapiens, UniProt P08183). Briefly: Inhibition of MDR1 in human HCT15 cells assessed as calcein-AM efflux at 10 uM by fluorescence assay. The format is cell-based. The note with it: hct-15, 10 µM.
Data set [17] has as its system SW-620. Briefly: Induction of DNA damage in human SW620 cells assessed as H2AX phosphorylation after 1 hr by Western blot analysis. Format: functional, cell-based. In a few lines:
(§3)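 In-cell Western for pSer139 H2AX after 1 h dosing. Cells at 10 000/well plated 24 h ahead, 0.1% DMSO final. Fixed in 4% paraformaldehyde, permeabilized, stained with anti-phospho-H2AX plus IR800CW secondary and DRAQ5. 800/700 nm ratio, duplicate or triplicate wells, normalized to 0.1% DMSO (0%) and 10 μM etoposide (100%).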

For data set [18], the system named is MDA-MB-231. Briefly: Growth inhibition of human MDA-MB-231 cells after 72 hrs by celltiter-blue viability assay. The format is functional. The note with it: MDA-MB-231, 72 h. The procedure, abridged: as §1
In data set [19] the test system is HCT-15. In words: Induction of DNA damage in human HCT15 cells assessed as H2AX phosphorylation after 1 hr by Western blot analysis. The format is functional, cell-based. In a few lines: as §3
The test system of data set [20] is HeLa. Briefly: Growth inhibition of human HeLa cells after 72 hrs by celltiter-blue viability assay. Format: functional. The procedure, abridged:
as §1

The nature of data set [21]: Growth inhibition of human MES-SA/MX2 cells after 72 hrs by celltiter-blue viability assay. The note with it: MX2, 72 h. The format is functional. The procedure, abridged:
as §1

In data set [22] the test system is A549. Briefly: Growth inhibition of human A549 cells after 72 hrs by celltiter-blue viability assay. Format: functional. As to conditions: A549, 72 h. In a few lines:
as §1

Data set [23] in a line: Growth inhibition of HUVEC after 72 hrs by celltiter-blue viability assay. Format: cell-based. As to conditions: human. In a few lines: as §1
The test system of data set [24] is PC-3. In words: Growth inhibition of human PC3 cells after 72 hrs by celltiter-blue viability assay. Format: functional. As to conditions: PC-3, 72 h. The procedure, abridged: as §1
Data set [25] has as its system MCF7. Briefly: Selectivity ratio of GI50 for human MCF7 cells over GI50 for human MCF10A cells.
Data set [26] has as its system HCT-15. In words: Ratio of austocystin D GI50 to verapamil GI50 for MDR1 expressing human HCT15 cells. The format is functional.
In data set [27] the test system is MCF7. In words: Selectivity ratio of GI50 for human MCF7 cells over GI50 for human MES-SA cells. Format: functional.
The subject of data set [28] is HeLa. In words: Induction of DNA damage in human HeLa cells assessed as H2AX phosphorylation after 1 hr by Western blot analysis. The format is functional, cell-based. In a few lines: as §3
Data set [29] concerns MCF-10A. Briefly: Growth inhibition of human MCF10A cells after 72 hrs by celltiter-blue viability assay relative to control. Format: cell-based. In a few lines: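 MCF10A seeded at 2500–10 000 cells/well 24 h before dosing. 3-fold serial dilutions, 0.1% DMSO final. Cell-Titer Blue read at 0 and 72 h. Growth normalized to DMSO controls at 0 h (0%) and 72 h (100%). Dose-response fitted by nonlinear regression.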

ATP-dependent translocase ABCB1, sequence (P08183 whole entry): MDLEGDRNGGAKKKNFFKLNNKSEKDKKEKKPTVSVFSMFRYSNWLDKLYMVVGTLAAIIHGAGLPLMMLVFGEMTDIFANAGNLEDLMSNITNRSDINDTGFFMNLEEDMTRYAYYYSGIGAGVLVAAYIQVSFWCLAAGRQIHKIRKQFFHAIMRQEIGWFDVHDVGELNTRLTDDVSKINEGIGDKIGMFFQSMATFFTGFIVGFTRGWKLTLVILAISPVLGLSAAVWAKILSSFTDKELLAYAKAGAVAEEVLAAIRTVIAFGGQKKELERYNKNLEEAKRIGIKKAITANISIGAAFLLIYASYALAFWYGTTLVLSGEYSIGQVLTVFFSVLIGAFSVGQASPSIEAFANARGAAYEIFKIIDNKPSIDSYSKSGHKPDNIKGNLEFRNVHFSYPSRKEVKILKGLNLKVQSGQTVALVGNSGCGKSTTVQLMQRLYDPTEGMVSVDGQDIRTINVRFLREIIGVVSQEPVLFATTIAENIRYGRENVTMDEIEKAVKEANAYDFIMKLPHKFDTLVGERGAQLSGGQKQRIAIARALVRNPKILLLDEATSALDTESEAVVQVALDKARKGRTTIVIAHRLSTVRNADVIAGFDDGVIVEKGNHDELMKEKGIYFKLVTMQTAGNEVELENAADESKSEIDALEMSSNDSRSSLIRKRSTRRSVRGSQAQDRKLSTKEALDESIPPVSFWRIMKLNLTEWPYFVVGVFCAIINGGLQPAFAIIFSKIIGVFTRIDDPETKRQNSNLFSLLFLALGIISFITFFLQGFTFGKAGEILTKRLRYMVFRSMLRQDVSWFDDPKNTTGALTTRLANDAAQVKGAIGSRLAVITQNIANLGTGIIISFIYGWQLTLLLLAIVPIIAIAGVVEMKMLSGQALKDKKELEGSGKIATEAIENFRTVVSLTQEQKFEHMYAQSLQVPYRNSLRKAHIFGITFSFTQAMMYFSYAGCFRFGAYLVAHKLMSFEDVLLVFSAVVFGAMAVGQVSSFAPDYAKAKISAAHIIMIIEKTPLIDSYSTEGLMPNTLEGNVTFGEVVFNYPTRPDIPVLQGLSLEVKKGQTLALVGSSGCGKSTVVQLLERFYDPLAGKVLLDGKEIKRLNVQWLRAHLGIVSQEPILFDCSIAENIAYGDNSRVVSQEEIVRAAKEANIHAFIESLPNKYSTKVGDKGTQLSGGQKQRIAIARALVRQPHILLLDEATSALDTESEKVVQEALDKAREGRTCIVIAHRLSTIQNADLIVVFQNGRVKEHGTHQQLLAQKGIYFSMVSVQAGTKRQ

`CC(C)(O)CCc1ccc(O)c2c(=O)c3c(O)c4c(cc3oc12)O[C@H]1OCC[C@@]41O`: in [1], the result was inactive. For the same compound, the “growth inhibition (GI)” value in data set [2] is “inactive”.
Regarding `CC[C@@]1(O)C(=O)OCc2c1cc1n(c2=O)Cc2cc3ccccc3nc2-1`, in [3], the Activity entry is “Dose-dependent effect”.
Take `COc1ccc(CCN(C)CCCC(C#N)(c2ccc(OC)c(OC)c2)C(C)C)cc1OC` (stereo not drawn): the result in data set [4] was Active.
As usually defined, the GI50 is the concentration giving 50% growth inhibition. Higher therefore signals lower sensitivity of the cells. In data set [5], `COc1cc2c(c3oc(=O)c4c(c13)CCC4=O)[C@@H]1C=CO[C@@H]1O2` [AFLATOXIN] registered a GI50 at 72 h of more than 5 µM. The GI50 in data set [6] was more than 5 µM.
On to `CC(C)(O)CCc1ccc(O)c2c(=O)c3c(O)c4c(cc3oc12)O[C@H]1OC=C[C@@]41O` [AUSTOCYSTIN D], for which the GI50 at 72 h in data set [5] came to 3.51 µM; in data set [23] it was 4.25 µM. The GI50 in data set [7] was 0.027 µM; in [9], 0.016 µM; in data set [11] it was more than 10 µM; in [12], 0.042 µM; in [14] it was 4.95 µM; in data set [18], 0.549 µM. Moreover, the GI50 in [20] is more than 5 µM; in [21] it was 3.36 µM; in [6] (MCF7, 72 h), less than 0.001 µM; in data set [22], more than 5 µM; in data set [24], 0.003 µM. Also, the outcome in data set [8] and in [13] was inactive. The “growth inhibition (GI)” value in data set [10] is “inactive”. Besides, the result in data set [4], in data set [15], in [17], in data set [19] and in data set [28] was Active. For the same compound, the “inhibition (INH)” value in data set [16] was “Active”. Also, the RatioGI50 in data set [25] is recorded as more than 1000; in [26], more than 1000; in [27], more than 10000.
In turn, `COc1cccc2c1C(=O)c1c(O)c3c(c(O)c1C2=O)C[C@@](O)(C(=O)CO)C[C@@H]3O[C@H]1C[C@H](N)[C@H](O)[C@H](C)O1` [DOXORUBICIN] showed a GI50 at 72 h in [5] of more than 5 µM. In addition, in data set [29], the “fold change (FC)” value was found to be 50. Besides, the Activity entry in data set [3] was “Dose-dependent effect”. This compound also registered a GI50 in data set [6] (MCF7, 72 h) of more than 5 µM.
`COc1cc([C@@H]2c3cc4c(cc3[C@@H](O[C@@H]3O[C@@H]5CO[C@@H](C)O[C@H]5[C@H](O)[C@H]3O)[C@H]3COC(=O)[C@H]23)OCO4)cc(OC)c1O` [ETOPOSIDE] gave a GI50 at 72 h in data set [5] of more than 5 µM. Further, the “fold change (FC)” value in data set [29] was 50. The compound also displayed a GI50 in data set [6] (MCF7, 72 h) of more than 5 µM.
